Experiments:
Type in all cases: functional, cell-based
[1] = Cytotoxicity against human 253JBV cells
Procedure, shortened: (§1)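 Cells seeded at 3×10^4 per well in DMEM:Ham's F-12 with 2.5% charcoal-stripped FBS and allowed 24 h to attach. Then exposed to DMSO vehicle or compound, with medium and compound renewed every 48 h. Cell number counted at set times on a Coulter particle counter. Triplicate runs; IC50 obtained by linear regression.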

[2] = Cytotoxicity against human Panc28 cells; procedure, shortened: as §1
[3] = Cytotoxicity against human KU7 cells; procedure, shortened: as §1
PANC-1 = assay: Cytotoxicity against human Panc1 cells; procedure, shortened: as §1

Compound	IC50 [1] [µM]	IC50 [2] [µM]	IC50 [3] [µM]	IC50 (PANC-1) [µM]
COC(=O)[C@@]1(C)CC[C@]2(C)CC[C@]3(C)C(=CC(=O)[C@@H]4[C@@]5(C)C=C(S(C)(=O)=O)C(=O)C(C)(C)[C@@H]5CC[C@]43C)[C@@H]2C1	12	9.75	3.34	7.69
COC(=O)[C@]12CC[C@@H](C)[C@H](C)[C@H]1C1=CC[C@@H]3[C@@]4(C)C=C(C#N)C(=O)C(C)(C)[C@@H]4CC[C@@]3(C)[C@]1(C)CC2	0.17	0.97	0.3	0.53
COC(=O)[C@]12CC[C@@H](C)[C@H](C)[C@H]1C1=CC[C@@H]3[C@@]4(C)CC[C@H](O)C(C)(C)[C@@H]4CC[C@@]3(C)[C@]1(C)CC2 [METHYL URSOLATE]	6.13	10.6	8.95	11.8
CC1(C)C(=O)C(C#N)=C[C@]2(C)[C@H]3C(=O)C=C4[C@@H]5C[C@@](C)(C(=O)O)CC[C@]5(C)CC[C@@]4(C)[C@]3(C)CC[C@@H]12	6.1	7.32	5.88	3.81
COC(=O)[C@@]1(C)CC[C@]2(C)CC[C@]3(C)[C@H](C(=O)C=C4[C@@]5(C)C=C(I)C(=O)C(C)(C)[C@@H]5CC[C@]43C)[C@@H]2C1	3.62	3.66	2.61	4.45
COC(=O)[C@@]1(C)CC[C@]2(C)CC[C@]3(C)C(=CC(=O)[C@@H]4[C@@]5(C)C=C(I)C(=O)C(C)(C)[C@@H]5CC[C@]43C)[C@@H]2C1	2.67	12.8	3.04	4.08
COC(=O)[C@@]1(C)CC[C@]2(C)CC[C@]3(C)[C@H](C(=O)C=C4[C@@]5(C)C=C(C(F)(F)F)C(=O)C(C)(C)[C@@H]5CC[C@]43C)[C@@H]2C1	0.36	1.13	1.37	0.68
COC(=O)[C@]12CC[C@@H](C)[C@H](C)[C@H]1C1=CC[C@@H]3[C@@]4(C)C=C(I)C(=O)C(C)(C)[C@@H]4CC[C@@]3(C)[C@]1(C)CC2	4.9	13.5	6.02	6.91
COC(=O)[C@@]1(C)CC[C@]2(C)CC[C@]3(C)C(=CC(=O)[C@@H]4[C@@]5(C)C=C(C(F)(F)F)C(=O)C(C)(C)[C@@H]5CC[C@]43C)[C@@H]2C1	0.67	1.14	0.38	0.82
COC(=O)[C@]12CC[C@@H](C)[C@H](C)[C@H]1C1=CC[C@@H]3[C@@]4(C)C=C(C(F)(F)F)C(=O)C(C)(C)[C@@H]4CC[C@@]3(C)[C@]1(C)CC2	0.17	1.13	0.47	0.65
COC(=O)[C@@]1(C)CC[C@]2(C)CC[C@]3(C)C(=CC(=O)[C@@H]4[C@@]5(C)C=C(C#N)C(=O)C(C)(C)[C@@H]5CC[C@]43C)[C@@H]2C1	0.25	1.8	1.59	1.22
COC(=O)[C@@]1(C)CC[C@]2(C)CC[C@]3(C)C(=CC(=O)[C@@H]4[C@@]5(C)C=C(P(=O)(OC)OC)C(=O)C(C)(C)[C@@H]5CC[C@]43C)[C@@H]2C1	7.9	8.14	3.73	6.11

— ChEMBL document CHEMBL1144731, “Structure-dependent inhibition of bladder and pancreatic cancer cell growth by 2-substituted glycyrrhetinic and ursolic acid derivatives” (Bioorg Med Chem Lett, 2008)
